The values that follow come from ChEMBL document CHEMBL4316597, “Design, Synthesis, and Biological Evaluation of Itaconic Acid Derivatives as Potential Anti-Influenza Agents” (J Med Chem, 2019).

Data set [1] in a line: Selectivity ratio of CC50 for MDCK cells to EC50 for oseltamivir resistant-Influenza A virus A/TW/7855/09 (H1N1). The format is toxicity. The settings on record: dog, read-out: Ratio CC50/EC50. A digest of the protocol: (§1)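 MDCK cells (2 × 10^4/well, E10, 16–24 h) infected at nine-fold TCID50 with compound for 72 h, 37 °C, 5% CO2. Cells were fixed in 4% paraformaldehyde and stained with crystal violet; EC50 is from Reed–Muench. For CC50, cells had compound alone for 72 h, then MTT 3 h, DMSO, A570, Reed–Muench. SI = CC50/EC50; three independent experiments.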

Data set [2] is described as follows: Selectivity ratio of CC50 for MDCK cells to EC50 for oseltamivir resistant-Influenza A virus A/TW/6663/09 (H1N1). The format is toxicity. The conditions noted are these: dog, read-out: Ratio CC50/EC50. In a few lines:
as §1

Data set [3] relates to Influenza A virus. In words: Antiviral activity against oseltamivir resistant-Influenza A virus A/TW/6663/09 (H1N1) infected in MDCK cells after 72 hrs by crystal violet-staining based assay. The class given is functional, organism-based. In a few lines:
(§2)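 Cells seeded at 2 × 10^4/well in E10 (DMEM, 10% FBS), 16–24 h at 37 °C/5% CO2, washed with DPBS, then infected at nine-fold TCID50 with or without serial compound concentrations. Influenza is run in MDCK and enterovirus/rhinovirus in RD. Incubated 72 h, fixed in 4% paraformaldehyde, stained with 0.1% crystal violet, and read for cell density. EC50 = 50% CPE inhibition by Reed–Muench; mean ± S.D. of at least three runs.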

In data set [4] the test system is Influenza A virus. In words: Antiviral activity against oseltamivir resistant-Influenza A virus A/TW/7855/09 (H1N1) infected in MDCK cells after 72 hrs by crystal violet-staining based assay. The format is functional, organism-based. A digest of the protocol:
as §2

Take `C=C(CC(=O)Nc1ccc(F)cc1F)C(=O)Nc1ccc(F)cc1F`: the selectivity ratio in data set [1] was 33; in data set [2] it was 18. Also, the half-maximal effective concentration (EC50) with Influenza A virus [3] was determined as 4.83 µM; with Influenza A virus [4], 2.6 µM.
